These results are taken from ChEMBL document CHEMBL3580610, “Design, Synthesis, and Evaluation of Thyronamine Analogues as Novel Potent Mouse Trace Amine Associated Receptor 1 (mTAAR1) Agonists” (J Med Chem, 2015).

A word on the IC50: it is the concentration at which inhibition is half-maximal. Broadly, the Emax is the maximal effect, on the per cent scale that the assay sets. Usually EC50 stands for the concentration at which the effect is half-maximal. Broadly, the inhibition is the relative decrease from the control value, in per cent.

Assay [1] relates to Heart. Put plainly: Reduction in cardiac out put in male Wistar rat heart assessed as aortic and coronary flow after 30 mins by Cardiac perfusion technique. The class given is functional, tissue-based. Conditions: 0.5 h. In outline:
(§1)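 Male Wistar rats (275−300 g) were anesthetized with ether/air and given 1000 U heparin iv (femoral vein). The heart was excised and perfused as a working heart (atrial 20 cm, aortic 100 cm cannulae). After 5 min equilibration, it was perfused 60 min with buffer containing DMSO vehicle or escalating doses in DMSO. Cardiac output = aortic + coronary flow. 30-min values are expressed as % of baseline. IC50 from sigmoidal nonlinear regression; 3−7 hearts per group, mean ± SE.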

The test system of assay [2] is Mus musculus. The assay can be described thus: Induction of plasma glucose level in fasted CD1 mouse at 1.32 ug/kg, ip after 15 mins glucorefractometry relative to T0AM. It is filed as functional, organism-based. In outline:
(§2)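 Male CD-1 mice were fasted 4 h (8 to 12 h) and given a single ip dose (1.32, 4 or 11 μg·kg−1) or saline; n = 10 per group. Tail-vein blood glucose was read by glucorefractometer 15 min after injection. One-way ANOVA with Student−Newman−Keuls post hoc test, P < 0.05; mean ± SEM.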

Assay [3] addresses Trace amine-associated receptor 1 (Mus musculus) (UniProt Q923Y8). The assay can be described thus: Agonist activity at mouse TAAR1 expressed in HEK293 cells coexpressing cAMP BRET biosensor assessed as induction of CAMP production after 20 mins by bioluminescence resonance energy transfer assay relative to control. It is filed as functional, cell-based. The method in brief: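 Transient co-transfection of HEK-293 cells with mTAAR1 and the EPAC cAMP BRET biosensor; empty vector as control. Assayed with IBMX at 200 μM final. Screened at 10 μM, then dose-response on actives. Read-out is the acceptor/donor ratio from the 465−505 and 515−555 nm windows; time courses read for about 20 min after agonist addition. EC50 from nonlinear regression (one site specific binding); 4−6 independent experiments, mean ± SEM.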
For orientation: BRET reads energy transfer from a luciferase to a nearby fluorophore.

For assay [4], the target named is Trace amine-associated receptor 1 (Mus musculus, UniProt Q923Y8). The assay can be described thus: Agonist activity at mouse TAAR1 expressed in HEK293 cells coexpressing cAMP BRET biosensor assessed as induction of CAMP production after 20 mins by bioluminescence resonance energy transfer assay. It is filed as functional, cell-based. In outline: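 HEK-293 cells transiently transfected with mTAAR1 (or empty vector as control) plus EPAC cAMP BRET biosensor. Read started immediately after agonist addition, continuing ~20 min. IBMX 200 μM final present throughout. Initial screen at 10 μM; actives then run as dose-response. Emission read in 465−505 and 515−555 nm windows, acceptor/donor ratio taken. EC50 from nonlinear one-site fit; 4−6 independent experiments, mean ± SEM.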
Sequence of Trace amine-associated receptor 1 (Q923Y8 whole entry): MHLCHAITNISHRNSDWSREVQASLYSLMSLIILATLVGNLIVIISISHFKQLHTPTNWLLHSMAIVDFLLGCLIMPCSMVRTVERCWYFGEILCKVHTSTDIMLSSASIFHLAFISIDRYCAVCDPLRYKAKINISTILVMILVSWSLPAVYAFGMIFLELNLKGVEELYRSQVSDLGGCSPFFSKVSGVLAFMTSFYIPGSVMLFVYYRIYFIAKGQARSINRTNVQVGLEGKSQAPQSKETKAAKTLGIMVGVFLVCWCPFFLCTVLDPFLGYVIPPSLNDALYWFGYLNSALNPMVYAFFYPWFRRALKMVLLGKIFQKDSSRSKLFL

Assay [5] concerns Heart. The assay can be described thus: Reduction in cardiac out put in male Wistar rat heart assessed as aortic and coronary flow measured as rate of duration of experiment at 40 uM by Cardiac perfusion technique. The class given is functional.
The subject of assay [6] is Heart. The assay can be described thus: Reduction in cardiac out put in male Wistar rat heart assessed as aortic and coronary flow at 40 uM within 10 mins by Cardiac perfusion technique relative to control. It is filed as functional.
Assay [7] concerns Mus musculus. The assay can be described thus: Induction of plasma glucose level in fasted CD1 mouse at 4 ug/kg, ip after 15 mins glucorefractometry relative to T1AM. The class given is functional, organism-based. The method in brief:
as §2

The subject of assay [8] is Heart. Put plainly: Reduction in cardiac out put in male Wistar rat heart assessed as aortic and coronary flow at 20 to 40 uM after 30 mins by Cardiac perfusion technique. It is filed as functional, tissue-based. In outline:
as §1

Active and inactive are the calls of the source. The calls are words filed in the database; no cut-off is given here.

Sequence of Trace amine-associated receptor 1 (Mus musculus) (Q923Y8 whole entry): as above

With `Cc1cc(OCC(=O)O)ccc1Cc1ccc(N)cc1`, the IC50 in the assay with Heart [1] worked out at 30 µM. Also, the outcome in the assay on Mus musculus [2] was Active.

Regarding `NCCOc1ccc(Cc2ccc(O)cc2)cc1`, the Emax in assay [3] was found to be 80%. Further, in assay [4], the 50% effective concentration (EC50) worked out at 2.2 µM.

Regarding `NCCc1ccc(Oc2ccc(O)cc2)c(I)c1`, the IC50 in the assay with Heart [1] was determined as 27 µM. In assay [4], the EC50 was found to be 0.189 µM.

With `Cc1cc(OCCN)ccc1Cc1ccc(N)cc1`, in the assay on Heart [1], the IC50 was 30 µM. Besides, the Time in the assay with Heart [5] was determined as 1 h. In addition, the inhibition at 40 µM in the assay on Heart [6] was 60%. Moreover, the Emax in assay [3] was found to be 75%. For the same compound, the outcome in the assay on Mus musculus [7] was Active. The EC50 in assay [4] came out at 0.24 µM. Also, in the assay with Heart [8], the inhibition result was “Active”.

`NCCc1ccccc1` [PHENETHYLAMINE]: the EC50 in assay [4] is 0.138 µM.

As to `NCCOc1ccc(Cc2ccc(N)cc2)cc1`, the IC50 with Heart [1] was found to be 34 µM. Moreover, the result in the assay with Mus musculus [2] was inactive. The Emax in assay [3] was 40%. The EC50 in assay [4] was found to be 1.7 µM.

`NCCc1ccc(Cc2ccc(N)cc2)cc1`: the Emax in assay [3] came to 100%. Further, the EC50 in assay [4] is 0.8 µM.

As to `Nc1ccc(Cc2ccc(OCC(=O)O)cc2)cc1`, in the assay on Heart [1], the IC50 was found to be 30 µM. In the assay on Mus musculus [2], the result was inactive.
